# Non-standard residues stand in square brackets, D forms with d. Residues, ends and D or L forms follow the SMILES beside them. ξ: configuration not given here. *: point of attachment. Sta = CC(C)C[C@H](N)[C@@H](O)CC(=O)O; NMeH = CN[C@@H](Cc1c[nH]cn1)C(=O)O; NHCH2(2-pyridyl) = c1ccc(CN*)nc1; NMeF = CN[C@@H](Cc1ccccc1)C(=O)O; αMeF = C[C@](N)(Cc1ccccc1)C(=O)O; ξαMeF = CC(N)(Cc1ccccc1)C(=O)O; Boc = CC(C)(C)OC(=O)*
# Biological target: Pepsin A (Sus scrofa, UniProt P00791)
# Assay: Inhibition of porcine pepsin
# Method in brief: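 Porcine pepsin with porcine hemoglobin substrate in 0.02 M KCl-HCl buffer pH 2, with compounds dissolved in buffer. Incubation 25 min at 37 °C, then perchloric acid added and acid-soluble fraction absorbance read at 280 nm.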
# Pepsin A, sequence (P00791 whole entry): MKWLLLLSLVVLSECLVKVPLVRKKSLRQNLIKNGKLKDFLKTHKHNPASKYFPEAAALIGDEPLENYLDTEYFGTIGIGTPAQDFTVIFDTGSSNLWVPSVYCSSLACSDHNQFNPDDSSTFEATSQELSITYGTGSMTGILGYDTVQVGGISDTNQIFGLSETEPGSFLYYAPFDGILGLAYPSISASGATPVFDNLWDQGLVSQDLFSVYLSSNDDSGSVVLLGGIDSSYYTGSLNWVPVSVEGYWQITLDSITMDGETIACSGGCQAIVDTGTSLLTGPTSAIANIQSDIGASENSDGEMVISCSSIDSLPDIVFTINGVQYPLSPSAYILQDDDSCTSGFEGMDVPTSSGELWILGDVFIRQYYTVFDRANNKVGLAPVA
row,IC50 [nM],SMILES
1,6800,CC[C@H](C)[C@H](NC(=O)[C@@H](C[C@H](O)[C@H](CC(C)C)NC(=O)[C@H](Cc1c[nH]cn1)N(C)C(=O)[C@H](Cc1ccccc1)NC(=O)[C@@H]1CCCN1C(=O)OC(C)(C)C)C(C)C)C(=O)NCc1ccccn1

# Biological target: T1, Cathepsin D (Bos taurus, UniProt P80209)
# T1 sequence (P80209 whole entry): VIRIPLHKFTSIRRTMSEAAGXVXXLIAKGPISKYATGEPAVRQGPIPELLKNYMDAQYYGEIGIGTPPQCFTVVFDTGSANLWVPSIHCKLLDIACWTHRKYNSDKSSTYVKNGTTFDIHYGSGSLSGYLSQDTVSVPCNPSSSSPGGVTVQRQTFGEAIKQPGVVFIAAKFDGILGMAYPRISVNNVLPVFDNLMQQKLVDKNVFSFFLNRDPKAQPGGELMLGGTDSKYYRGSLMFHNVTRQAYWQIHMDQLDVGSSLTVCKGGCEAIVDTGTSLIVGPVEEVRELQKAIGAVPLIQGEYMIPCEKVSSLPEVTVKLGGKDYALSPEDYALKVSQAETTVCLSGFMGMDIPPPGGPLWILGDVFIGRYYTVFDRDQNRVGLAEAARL
# Assay: Inhibition of bovine cathepsin D
row,IC50 [nM],SMILES
1,6300,CC[C@H](C)[C@H](NC(=O)[C@@H](C[C@H](O)[C@H](CC(C)C)NC(=O)[C@H](Cc1c[nH]cn1)N(C)C(=O)[C@H](Cc1ccccc1)NC(=O)[C@@H]1CCCN1C(=O)OC(C)(C)C)C(C)C)C(=O)NCc1ccccn1

# Biological target: T2, Renin (Homo sapiens, UniProt P00797)
# T2 sequence (P00797 whole entry): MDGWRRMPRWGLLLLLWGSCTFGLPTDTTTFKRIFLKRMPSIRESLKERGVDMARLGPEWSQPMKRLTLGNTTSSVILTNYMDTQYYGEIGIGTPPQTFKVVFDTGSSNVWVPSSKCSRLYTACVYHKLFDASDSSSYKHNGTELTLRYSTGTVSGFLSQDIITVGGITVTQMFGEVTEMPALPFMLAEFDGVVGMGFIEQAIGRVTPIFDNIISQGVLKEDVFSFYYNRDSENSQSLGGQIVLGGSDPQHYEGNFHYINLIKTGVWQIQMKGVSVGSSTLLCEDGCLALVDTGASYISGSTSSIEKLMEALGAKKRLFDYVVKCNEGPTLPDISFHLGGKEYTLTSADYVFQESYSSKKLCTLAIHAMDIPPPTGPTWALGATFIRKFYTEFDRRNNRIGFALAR
# Assay: Inhibition of human plasma renin
# Format: cell-free
# Method in brief: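 Lyophilized human plasma with 0.1% EDTA as renin source. Plasma is combined with phenylmethylsulfonyl fluoride, maleate buffer pH 6.0 and inhibitor in 1% Tween 80/water, then incubated 90 min at 37 °C. Angiotensin I measured by radioimmunoassay. Percent inhibition taken vs control tubes; IC50 estimated graphically from 3–4 concentrations on a semilog plot.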
row,IC50 [nM],SMILES
1,68,CC[C@H](C)[C@H](NC(=O)[C@@H](NC[C@H](CC(C)C)NC(=O)[C@H](Cc1c[nH]cn1)N(C)C(=O)[C@H](Cc1ccccc1)NC(=O)[C@@H]1CCCN1C(=O)OC(C)(C)C)C(C)C)C(=O)NCc1ccccn1
2,450,CC[C@H](C)[C@H](NC(=O)[C@@H](NC[C@H](CC(C)C)NC(=O)[C@H](Cc1c[nH]cn1)N(C)C(=O)[C@H](Cc1ccccc1)NC(=O)OC(C)(C)C)C(C)C)C(=O)NCc1ccccn1
3,0.65,CC[C@H](C)[C@H](NC(=O)[C@@H](C[C@H](O)[C@H](CC(C)C)NC(=O)[C@H](Cc1c[nH]cn1)N(C)C(=O)[C@H](Cc1ccccc1)NC(=O)OC(C)(C)C)C(C)C)C(=O)NCc1ccccn1
4,120,CCC(C)C(NC(=O)CC(O)C(CC(C)C)NC(=O)C(Cc1cnc[nH]1)N(C)C(=O)C(Cc1ccccc1)NC(=O)OC(C)(C)C)C(=O)NCc1ccccn1 (stereo not drawn)
5,24,CC[C@H](C)[C@H](NC(=O)C[C@H](O)[C@H](CC(C)C)NC(=O)[C@H](Cc1ccccc1)NC(=O)[C@H](Cc1ccccc1)NC(=O)OC(C)(C)C)C(=O)NCc1ccccn1 (Boc-FF[Sta]I-{NHCH2(2-pyridyl)})
6,100,CC[C@H](C)[C@H](NC(=O)C[C@H](O)[C@H](CC(C)C)NC(=O)[C@H](Cc1ccccc1)N(C)C(=O)[C@H](Cc1ccccc1)NC(=O)OC(C)(C)C)C(=O)NCc1ccccn1 (Boc-F[NMeF][Sta]I-{NHCH2(2-pyridyl)})
7,> 10000,CC[C@H](C)[C@H](NC(=O)C[C@H](O)[C@H](CC(C)C)NC(=O)[C@](C)(Cc1ccccc1)NC(=O)[C@H](Cc1ccccc1)NC(=O)OC(C)(C)C)C(=O)NCc1ccccn1 (Boc-F[αMeF][Sta]I-{NHCH2(2-pyridyl)})
8,190,CC[C@H](C)[C@H](NC(=O)C[C@H](O)[C@H](CC(C)C)NC(=O)[C@H](Cc1c[nH]cn1)N(C)C(=O)[C@H](Cc1ccccc1)NC(=O)[C@@H]1CCCN1C(=O)OC(C)(C)C)C(=O)NCc1ccccn1 (Boc-PF[NMeH][Sta]I-{NHCH2(2-pyridyl)})
9,340,CC[C@H](C)[C@H](NC(=O)C[C@H](O)[C@H](CC(C)C)NC(=O)[C@H](Cc1ccccc1)NC(=O)[C@H](Cc1ccccc1)N(C)C(=O)OC(C)(C)C)C(=O)NCc1ccccn1 (Boc-[NMeF]F[Sta]I-{NHCH2(2-pyridyl)})
10,720,CC[C@H](C)[C@H](NC(=O)C[C@H](O)[C@H](CC(C)C)NC(=O)[C@H](Cc1c[nH]cn1)NC(=O)[C@H](Cc1ccccc1)N(C)C(=O)OC(C)(C)C)C(=O)NCc1ccccn1 (Boc-[NMeF]H[Sta]I-{NHCH2(2-pyridyl)})
11,6800,CC[C@H](C)[C@H](NC(=O)C[C@H](O)[C@H](CC(C)C)NC(=O)[C@H](Cc1ccccc1)NC(=O)C(C)(Cc1ccccc1)NC(=O)OC(C)(C)C)C(=O)NCc1ccccn1 (stereo partly drawn) (Boc-[ξαMeF]F[Sta]I-{NHCH2(2-pyridyl)})

# Reference: ChEMBL document CHEMBL1123253, “Design and synthesis of a potent and specific renin inhibitor with a prolonged duration of action in vivo” (J Med Chem, 1986)
